This is an account of results in ChEMBL document CHEMBL1131592, “DNA-Directed alkylating agents. 7. Synthesis, DNA interaction, and antitumor activity of bis(hydroxymethyl)- and bis(carbamate)-substituted pyrrolizines and imidazoles” (J Med Chem, 1998).

One test has as its system P388. Put plainly: Compound was evaluated for reduction in P388 (type I DNA) cell numbers to 50% of control values after a 72 hour exposure. The test is classed as functional, cell-based. The conditions noted are these: Mus musculus, P388, 72 h. Put shortly: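 P388 murine leukemia cells, log-phase cultures; drug present throughout 72 h growth period. IC50 = nominal drug concentration reducing cell density to 50% of control; eight control wells per plate. Averages of at least two (table footnote: three) independent determinations.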

The subject of the next test is Nucleic Acid. Nature of the test: Rate constants (1/s x 10e4) for loss of compound when incubated with calf thymus DNA in SHE buffer (pH 7.0) at 37 degree Centigrade, as determined by HPLC. It is filed as nucleic-acid assay. The conditions noted are these: Bos taurus. The method, boiled down: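 Aliquots extracted into 1-butanol with NaOAc; unreacted drug quantified by C-18 reverse-phase HPLC, 254 nm. kobs (hydrolysis plus alkylation) from ln(peak area) vs time fit.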

pIC50: −log10 of the molar value.

One may read the pIC50 as −log10 of the IC50, conventionally taken in molar units. Read a low pIC50 as a large IC50. `CNC(=O)OCc1ncn(CCCc2ccc(Nc3c4ccccc4nc4ccccc34)cc2)c1COC(=O)NC` showed a pIC50 in the test with P388 of 4.80.

As to `CSc1nc(CO)c(CO)n1CCCc1ccc(NC(=O)c2ccc(Nc3ccnc4ccccc34)cc2)cc1`, the pIC50 in the test on P388 was < 4.70.

Consider `O=C(Nc1ccc(CCc2c(CO)c(CO)c3n2CCC3)cc1)c1ccc(Nc2ccnc3ccccc23)cc1`, for which the pIC50 in the test on P388 was 7.52. Further, the k obs with Nucleic Acid is 0.000158 s⁻¹.

As to `O=C(Nc1ccc(CCCc2c(CO)c(CO)c3n2CCC3)cc1)c1ccc(Nc2ccnc3ccccc23)cc1`, in the test with P388, the pIC50 was 6.96. The compound also yielded a k obs in the test on Nucleic Acid of 0.000186 s⁻¹.

As to `CNC(=O)OCc1ncn(CCCc2ccc(NC(=O)c3ccc(Nc4ccnc5ccccc45)cc3)cc2)c1COC(=O)NC`, the pIC50 with P388 is < 4.70.

On to `CNC(=O)OCc1nc(SC)n(CCCc2ccc(NC(=O)c3ccc(Nc4ccnc5ccccc45)cc3)cc2)c1COC(=O)NC`, for which, in the test with P388, the pIC50 was 4.96. The same compound came in with a k obs with Nucleic Acid of 8.8e-05 s⁻¹.

With `OCc1c(CO)c2n(c1CCCc1ccc(Nc3c4ccccc4nc4ccccc34)cc1)CCC2`, the pIC50 in the test on P388 was 5.89. The compound also registered a k obs with Nucleic Acid of 0.000187 s⁻¹.

As to `CSc1nc(CO)c(CO)n1CCCc1ccc(Nc2c3ccccc3nc3ccccc23)cc1`, in the test on P388, the negative-log IC50 (pIC50) is 5.89.

Consider `CNC(=O)OCc1nc(SC)n(C)c1COC(=O)NC`, for which the pIC50 in the test on P388 is < 4.70. The same compound displayed a k obs with Nucleic Acid of 0.000134 s⁻¹.

Regarding `OCc1ncn(CCCc2ccc(Nc3c4ccccc4nc4ccccc34)cc2)c1CO`, the negative-log IC50 (pIC50) in the test with P388 was 4.92.

Consider `CNC(=O)OCc1nc(SC)n(CCCc2ccc(Nc3c4ccccc4nc4ccccc34)cc2)c1COC(=O)NC`, for which, in the test on P388, the pIC50 is 6.10. The k obs with Nucleic Acid is 0.000161 s⁻¹.

Take `O=C(Nc1ccc(CCCn2cnc(CO)c2CO)cc1)c1ccc(Nc2ccnc3ccccc23)cc1`: the negative logarithm of the IC50 (pIC50) in the test on P388 is < 4.70.
